Assay outcomes as filed in PubChem.
Most compounds without a hit are left out; they make up all but 0.68% or so of the library.
MMP-13 inhibitor – inhibitors of human MMP13. P45452. MMP-13 fTHP FRET cleavage, Mca fluorescence. inhibition, % at 4 µM. 65,000 tested, 0.07% active;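 active means inhibition above the mean of compound-free control plate wells plus 3 SD, cut at about 14% in these data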;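 further: 0% = DMSO wells and 100% = wells with reference MMP-13 inhibitor after basal subtraction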
JNK3 blocker – JNK3 (human) kinase inhibition. P53779. purified JNK3 kinase activity, HTS. inhibition, % at 8 µM. 60,000 tested, 0.61% active; in the data active means inhibition above about 17%;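 further: 0% = DMSO and 100% = reference inhibitor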
mHtt clearance – mutant huntingtin protein clearance; HeLa Exon1htt(103Q)mCFP, aggregate imaging; zero = plate's median compound well; inhibition, % at 1.5 µM; 47,000 tested, 0.42% active;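 active means inhibition of aggregate fluorescence above about 70%, also judged a hit by eye on the cell image, limit read from the data, passing the limit was not always enough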;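 further: cells exposed to compound for three days before fixation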
AP complement – orthogonal test for alternative complement pathway inhibitors; Human serum alternative complement pathway, LPS-coated ELISA, C3 deposition; tested in compound mixtures; inhibition, % at 5 µM; 62,000 tested, 0.08% active;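 active means inhibition above 30% in each of the two pooled mixtures holding the compound, so the lower value exceeds 30%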;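 further: 0% = serum in Mg-EGTA without compound and 100% = EDTA serum blank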
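Medium: diluted human serum in Mg2+-EGTA GVB++. Assay system: human serum complement alternative pathway, C3 deposition onto LPS. Also added: Plate-bound LPS. Technique: Anti-C3 ELISA, OD 450 nm. Measure: percent inhibition. Incubation: 1 h at 37 °C. Dosing: 5 µM each compound, pools of ten, 50 µM per pool.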
Starred values were filed as active, the others as inactive; x = not tested or not shown.

SMILES | MMP-13 inhibitor | JNK3 blocker | mHtt clearance | AP complement
Cc1ccccc1-n1c(O)c(C=Nc2ccc(N(C)C)cc2)c(=O)[nH]c1=O | 3 | -15 | x | 6
CCN(CC)CCCN=C(C)c1c(O)n(-c2ccccc2)c(=O)[nH]c1=O | 4 | 8 | x | -19
Cn1ncnc2c(=O)n(C)c(=O)nc1-2 | 5 | 60* | x | 13
O=C1NC(=O)C(CCc2ccncc2)(C2CCCCC2)C(=O)N1 | 52* | 0 | x | 1
O=C(Cc1ccccc1)N1CCN(Cc2c[nH]c3ccccc23)CC1 | 3 | -4 | 7 | 42*
CCN1CCN(Cc2ccccc2C)CC1 | 2 | -5 | x | 1
CCC(=NCCCN(CC)CC)c1c(O)n(-c2ccccc2)c(=O)[nH]c1=O | 3 | 1 | -53 | 36*
CCCCCCC(N)CC(=O)O (configuration not stated) | 2 | -2 | -23 | 8
